Sampled rows, rich in hits. Any-hit rate of the full collection: about 1.2%.
DNA FID counter – fluorescent intercalator displacement, NS3 helicase counter-screen; DNA fluorescent intercalator displacement, fluorescence; inhibition, % at 7.9 µM; 290,000 compounds, 0.17% hits; AID 1845; in the data active = inhibition above about 37%;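 also: higher means more ethidium bromide displaced from hairpin DNA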
RBBP9 inhibitor – inhibitors of human serine hydrolase RBBP9; recombinant RBBP9, FP-Rh probe fluorescence polarization; inhibition, % at 7.94 µM; 220,000 compounds, 0.2% hits; AID 1515;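 active = inhibition above the campaign mean of all tested compounds plus 3 SD, cut at about 14% in these data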
Target sequence (O75884 whole entry, looked up): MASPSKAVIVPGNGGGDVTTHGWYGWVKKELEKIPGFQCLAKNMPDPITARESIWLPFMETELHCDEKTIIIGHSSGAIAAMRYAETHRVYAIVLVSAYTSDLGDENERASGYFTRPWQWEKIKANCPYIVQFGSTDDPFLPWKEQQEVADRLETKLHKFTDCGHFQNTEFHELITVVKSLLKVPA
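System: RBBP9 protein / Buffer or medium: Tris/NaCl buffer pH 8.0 with 0.1% Pluronic / Probe or stimulus: Serine-hydrolase probe FP-Rh, 375 nM pre-mixing / Dosing: 7.94 µM single dose, 0.794% DMSO / Times: enzyme-compound preincubation 30 min, then probe labeling 45 min, 25 °C / Technique: fluorescence polarization (mP), excitation 525 nm, emission 598 nm / Replication: singlicate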
Rad51 HR inh – Rad51 (human) homologous recombination inhibition; inhibition, % at 10 µM; AID 1385; Q06609; hRad51 DNA strand exchange, fluorescence dequenching; 200,000 compounds, 0.085% hits;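 active = inhibition above 40% at the single screening dose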
Target sequence (Q06609 whole entry, looked up): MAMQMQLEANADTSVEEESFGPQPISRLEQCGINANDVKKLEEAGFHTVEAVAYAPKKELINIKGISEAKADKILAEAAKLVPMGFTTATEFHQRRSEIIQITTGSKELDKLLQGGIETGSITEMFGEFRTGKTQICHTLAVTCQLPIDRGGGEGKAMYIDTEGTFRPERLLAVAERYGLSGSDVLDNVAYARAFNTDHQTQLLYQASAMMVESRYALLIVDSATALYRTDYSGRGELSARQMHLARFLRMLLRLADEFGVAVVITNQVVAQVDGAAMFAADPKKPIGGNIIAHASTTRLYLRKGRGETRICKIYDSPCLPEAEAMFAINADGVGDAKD
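System: hRad51 filaments on single-stranded DNA; reagent: Fluorescein- and BHQ1-tagged 47-mer duplex; compound dosing: one concentration, 10 µM final; timing: filaments 15 min 37 °C, then compound 30 min; measured by: fluorescein emission 520 nm, excitation 485 nm; benchmarks: per-plate controls and blanks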
Wee1 degr inh – inhibitors of human Wee1 degradation; reporter increase, % at 5 µM; HeLa Luc-Wee1K328M stability, luciferase luminescence; 100% = proteasome inhibitor MG132 effect; 220,000 compounds, 1.2% hits;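 active = activation above the mean of all tested compounds plus 3 SD, set per screening run, cut at about 8.8% in these data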;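 also: cells exposed to compound for 20 h before luminescence read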
Wee1 stab conf – confirmation of human Wee1 degradation inhibitors; 1,100 compounds, 4% hits; HeLa Luc-Wee1K328M degradation, luminescence; vehicle 0%, proteasome-blocked wells 100%; activation, % at 5 µM; AID 1410; shares compounds with Wee1 degr inh; in the data active = activation above about 8.9%
Each line names hits and unclear results; the compound was inactive in the other large screens (follow-up assays come after a bar, where shown).

CC1CCN(CC(O)COc2cccc(F)c2)CC1 (configuration not stated)	Wee1 degr inh 14 | Wee1 stab conf inactive
Cc1ccc(NC(=O)Nc2ccc3c(c2)nc(C)n3C)cc1C	none (no result: Rad51 HR inh)
N#CCSc1ccc2nc(-c3ccccc3)cn2n1	none (no result: RBBP9 inhibitor, Rad51 HR inh, Wee1 degr inh)
CCCC(C)C(=O)OCC(=O)NCc1ccc(OC)c(OC)c1 (configuration not stated)	Wee1 degr inh 14 | Wee1 stab conf inactive
CCCCCNC(=O)c1cn(CC)c2cc(N3CCN(C)CC3)c(F)cc2c1=O	none (no result: RBBP9 inhibitor, Rad51 HR inh, Wee1 degr inh)
CCN(C(=O)CSc1nnc(COc2cccc(C)c2)o1)c1nc(C)cs1	none (no result: RBBP9 inhibitor, Rad51 HR inh, Wee1 degr inh)
COc1ccc(OC)c(S(=O)(=O)N2CCC(C(=O)Nc3cccc(C)c3)CC2)c1	Wee1 degr inh 11 | Wee1 stab conf inactive
CC(C)(C)c1ccc(Cn2nnc3c(=O)[nH]c(C4CCN(C(=O)c5ccco5)CC4)nc32)cc1	none (no result: RBBP9 inhibitor, Rad51 HR inh, Wee1 degr inh)
CCCC(=O)Nc1ccc(NC(=O)c2ccccc2)nc1	Wee1 degr inh 10
Cc1cccc(N2CC(C(=O)O)CC2=O)c1 (configuration not stated)	none
Cc1ccc(NC(=O)NCc2ccccn2)cc1Cl	none (no result: RBBP9 inhibitor, Rad51 HR inh, Wee1 degr inh)
O=C1N=C(N2CCc3ccccc3C2)S/C1=C\c1cccc(O)c1	none
CCc1cc(/C(Cc2ccccn2)=N\O)c(O)cc1O	none
Cc1ccc(S(=O)OCC(=O)Nc2cc(Cl)ccc2N2CCOCC2)cc1 (configuration not stated)	Wee1 degr inh 16 | Wee1 stab conf inactive
O=C(NNC(=O)c1cccc(C(F)(F)F)c1)c1ccncc1	none (no result: RBBP9 inhibitor, Rad51 HR inh, Wee1 degr inh)
O=C(Nc1nn[nH]n1)c1cc(-c2ccc(Cl)c(Cl)c2Cl)nc2ccccc12	none
Cc1ccc(-c2nnn(CC(=O)N(c3cnc4ccccc4c3)C(C(=O)NC3CCCC3)c3ccncc3)n2)o1 (configuration not stated)	none
Cc1cc(C)n2nc(C(=O)N3CCCC(N4CCN(c5ccccc5C)CC4)C3)cc2n1 (configuration not stated)	none (no result: RBBP9 inhibitor, Rad51 HR inh, Wee1 degr inh)
C=CCn1c(SCC(=O)Nc2cc(C)ccc2OC)nnc1-c1ccco1	Wee1 degr inh 15 | Wee1 stab conf inactive
CCCCC[C@H](O)/C=C/[C@@H]1[C@@H](C/C=C\CCCC(=O)O)[C@@H](O)C[C@H]1O	none
CC(=O)Nc1ccc(NC(=O)C2CCN(C(=O)NC3CCCCC3)CC2)cc1	none (no result: RBBP9 inhibitor, Rad51 HR inh, Wee1 degr inh)
CCOC(=O)c1[nH]c2c(c1-c1ccccc1)C(=O)CC(c1ccc(OC)c(OC)c1)C2 (configuration not stated)	Wee1 degr inh 20 | Wee1 stab conf inactive
O=C1C=C(Nc2ccc(Cl)cc2Cl)CC(c2ccco2)C1 (configuration not stated)	Wee1 degr inh 9.7 (no result: Rad51 HR inh)
COc1ccc(NC2CCCN(C(=O)CCN3Cc4ccccc4C3=O)C2)cc1 (configuration not stated)	none (no result: RBBP9 inhibitor, Rad51 HR inh, Wee1 degr inh)
COC(=O)c1ccc(NC(=O)CSc2ccccn2)cc1	Wee1 degr inh 15 | Wee1 stab conf inactive
O=C(Cn1ccc([N+](=O)[O-])n1)N1CCCCC1	none (no result: Rad51 HR inh)
COc1ccc(C2=NN(S(=O)(=O)c3ccccc3)C(c3ccccc3)C2)cc1 (configuration not stated)	Wee1 degr inh 11 (no result: Rad51 HR inh) | Wee1 stab conf inactive
O=S(=O)(c1cccc2nsnc12)N1CCN(C/C=C/c2ccccc2)CC1	Wee1 degr inh 11 | Wee1 stab conf inactive
COC(=O)CCC(=O)OC1(C)C(=O)C2=CN(CC3CC3)C(c3ccc(OC)cc3)=CC2=C(Br)C1=O (configuration not stated)	none (no result: DNA FID counter, RBBP9 inhibitor, Wee1 degr inh)
CC(C)CC1c2[nH]c3ccccc3c2CCN1C(=O)c1cnccn1 (configuration not stated)	Wee1 degr inh 19 (no result: Rad51 HR inh) | Wee1 stab conf inactive
CCn1c(C)nnc1SCC(=O)NC1CCCC1	none (no result: RBBP9 inhibitor, Rad51 HR inh, Wee1 degr inh)
CCCC(=O)Nc1ccc2c(c1)nc(CN1CCCCC1)n2C	Wee1 degr inh 16 | Wee1 stab conf inactive
Fc1ccc(NC(=S)Nc2cccnc2)c(Cl)c1	none
COc1cc(Cn2c(=O)c3c(OC)c(C)cnc3n(C)c2=O)cc(OC)c1	none (no result: RBBP9 inhibitor, Rad51 HR inh, Wee1 degr inh)
O=C1CCCN1CCC12CC3CC(CC(C3)C1)C2	Wee1 degr inh 12 | Wee1 stab conf inactive
Cc1cc(C)cc(N(C(=O)C(F)(F)F)C(C(=O)NC2CCCCC2)c2cccs2)c1 (configuration not stated)	Wee1 degr inh 11
O=C(NNC1=NCCN1Cc1ccccc1)c1cccc(C(F)(F)F)c1	Wee1 degr inh 11
O=C(c1cccc(C(F)(F)F)c1)C1CCCN(Cc2ccc(OCCO)cc2)C1 (configuration not stated)	Wee1 degr inh 13 | Wee1 stab conf inactive
Cc1ccc(S(=O)(=O)n2ccc(-c3cccc(OCc4c(F)cccc4Cl)c3)n2)cc1	none
COc1ccc(-c2cc(C(=O)N(C)Cc3ccc(F)cc3)c3ccccc3n2)cc1OC	none (no result: RBBP9 inhibitor, Rad51 HR inh, Wee1 degr inh)
O=C(COC(=O)CCc1ccccc1)Nc1ncc(Cl)cc1Cl	none
COc1cccc(-c2cc(C(=O)NC3CCCC3)no2)c1	Wee1 degr inh 14.6 | Wee1 stab conf inactive
C(=N\NC1=Nc2cccc3cccc1c23)/c1ccccc1	Wee1 degr inh 8.9
O=C(NCCc1ccccc1)c1cc(=O)[nH]c2ccccc12	Wee1 degr inh 11 | Wee1 stab conf inactive
O=C(NCCc1ccccc1)c1c(F)c(F)c(F)c(F)c1F	Wee1 degr inh 24 | Wee1 stab conf inactive
COc1ccc(/C(C)=N\O)cc1OC	none
C(=C\c1ccccc1)/CSc1ccccn1	Wee1 degr inh 9.2
O=C(N1CCCC1)N1CCN(S(=O)(=O)c2ccccc2)CC1	none (no result: RBBP9 inhibitor, Rad51 HR inh, Wee1 degr inh)
CCOc1ccccc1/C=N/NC(=O)c1cccc(S(=O)(=O)N(CC)CC)c1	none
COc1ccc(CC(=O)NC(C)c2nnc(SCC(=O)Nc3ccccc3)n2C)cc1 (configuration not stated)	none
CN1CCN(Cc2c(O)ccc3occ(C(=O)c4ccccc4)c23)CC1	none
COc1ccc(C(=O)N[C@H](C(=O)Nc2nc3c(s2)CCCC3)C(C)C)cc1	Wee1 degr inh 10.2
Cc1cccc(N(CC(=O)NC2CCCC2)C(=O)CCCC(=O)Nc2ccccn2)c1	none
CCCN(CC1CC1)S(=O)(=O)c1ccc(-n2cnnn2)c(OC)c1	none
Cc1ccc(CNC(=O)c2cnccn2)cc1	none
COc1ccc(NC(=O)C2(S(=O)(=O)c3ccc(C)cc3)CC2)cc1OC	none (no result: RBBP9 inhibitor, Rad51 HR inh, Wee1 degr inh)
O=C(Nc1cccc(Cl)c1)NC1CCN(C2CCCCC2)C1 (configuration not stated)	none (no result: RBBP9 inhibitor, Rad51 HR inh, Wee1 degr inh)
Cn1c(=O)c(=O)n(C)c2cc(S(=O)(=O)N3CCOCC3)ccc21	Wee1 degr inh 12.4
O=C(c1cc(=O)[nH]c2ccccc12)N1CCN(c2ccc([N+](=O)[O-])cc2)CC1	Wee1 degr inh 59 | Wee1 stab conf inactive
Cc1nonc1NC(=O)CSc1nc2cc(Cl)ccc2c2c1CCCC2	none
Cc1cc(C)nc(SC/C=C/c2ccccc2)n1	none (no result: RBBP9 inhibitor, Rad51 HR inh, Wee1 degr inh)
Cn1c(O)c(C2=c3ccccc3=NC2=O)sc1=Nc1ccc(Cl)cc1	Wee1 degr inh 13 | Wee1 stab conf inactive
Fc1ccc(NC(=S)Nc2cccnc2)c(F)c1F	Wee1 degr inh 9.5

High-throughput results deposited in PubChem BioAssay by several laboratories.
